Experiment [1] has as its system 308 human kinases. To be noted: cited from earlier work; for share of all protein kinases targeted (same metric, more than 80% inhibition): 500 nM.
For another experiment, the target named is Src-AS1 (Gly gatekeeper) (Gallus gallus, UniProt P00523, T338G). Put plainly: in vitro kinase inhibition, seven-point dose-response. The format is biochemical.
The subject of the next experiment is v-Src-AS1. As to the kind of experiment: inhibition of tyrosine phosphorylation in stably transfected 3T3 cells. The format is cell-based, mouse.
The test system of the next experiment is EphA4-AS1. As to the kind of experiment: EphA4 auto-phosphorylation in transfected HEK-293T cells. It is filed as cell-based.
The target in a further experiment is EphA4-WT (Homo sapiens, UniProt P54764). The description is as above. The format is cell-based.
For experiment [2], the target named is T1, Pkd1-WT (Homo sapiens, UniProt Q15139). As to conditions: cited from earlier work.
For another experiment, the target named is Kif5b-Ret-WT (Homo sapiens, UniProt P07949+P33176). To be noted: cited from earlier work.
The target in a further experiment is Src-WT (Gallus gallus, UniProt P00523). Put plainly: in vitro kinase inhibition, seven-point dose-response. The format is biochemical.
The target in another experiment is Src-AS2 (Ala gatekeeper) (Gallus gallus, UniProt P00523, T338A). The experiment is described as above. It is filed as biochemical.
In a further experiment the target is CK1ε (Homo sapiens, UniProt P49674). Put plainly: in vitro IC50 against PP-sensitive WT kinases. As to conditions: read-out: IC50 CK1ε; mean ± SEM. The format is biochemical. In outline:
(§1)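 In vitro kinase inhibition. IC50 derived from a seven-point dose-response of test compound; values reported as mean with standard error of the mean.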

A further experiment has as its target CKδ (Homo sapiens, UniProt P48730). Put plainly: in vitro IC50 against PP-sensitive WT kinases. It is filed as biochemical. As to conditions: read-out: IC50 CKδ; mean ± SEM. An outline of the steps: as §1
The target in another experiment is Pkd1 (Homo sapiens, UniProt Q15139). Put plainly: in vitro IC50 against PP-sensitive WT kinases. It is filed as biochemical. As to conditions: read-out: IC50 Pkd1; mean ± SEM. An outline of the steps: as §1
In the next experiment the target is Pkd2 (Homo sapiens, UniProt Q9BZL6). Put plainly: in vitro IC50 against PP-sensitive WT kinases. To be noted: read-out: IC50 Pkd2; mean ± SEM. It is filed as biochemical. An outline of the steps:
as §1

A further experiment addresses Ack (Homo sapiens, UniProt Q07912). As to the kind of experiment: in vitro IC50 against PP-sensitive WT kinases. It is filed as biochemical. As to conditions: read-out: IC50 Ack; mean ± SEM. In outline:
as §1

The target in another experiment is EphA1 (Homo sapiens, UniProt P21709). As to the kind of experiment: in vitro IC50 against PP-sensitive WT kinases. It is filed as biochemical. To be noted: read-out: IC50 EphA1; mean ± SEM. An outline of the steps:
as §1

The next experiment addresses Ptk6 (Homo sapiens, UniProt Q13882). As to the kind of experiment: in vitro IC50 against PP-sensitive WT kinases. It is filed as biochemical. To be noted: read-out: IC50 Ptk6; mean ± SEM. In outline: as §1
The target of the next experiment is Ret (Homo sapiens, UniProt P07949). As to the kind of experiment: in vitro IC50 against PP-sensitive WT kinases. It is filed as biochemical. To be noted: read-out: IC50 Ret; mean ± SEM. In outline: as §1
Experiment [3] concerns 308 human kinases. Put plainly: kinase panel inhibition profiling. It is filed as biochemical. To be noted: 1 µM. In outline: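 Single-point profiling of 308 human kinases: fraction of each kinase's activity inhibited by test compound at 1µM.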
The subject of a further experiment is v-Src-WT. As to the kind of experiment: inhibition of tyrosine phosphorylation in stably transfected 3T3 cells. It is filed as cell-based, mouse.
The test system of the next experiment is Pkd1-AS1. Put plainly: Pkd auto-phosphorylation at S916 in transfected HEK-293T cells. To be noted: 625nM - 10µM. The format is cell-based. In outline:
(§2)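 HEK-293T cells transiently transfected with Pkd1-WT or Pkd1-AS1. Cells treated with test compound across 625nM - 10µM, then assessed for Pkd auto-phosphorylation at S916.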

In experiment [4] the target is T1, Pkd1-WT. The description is as above. It is filed as cell-based. To be noted: 625nM - 10µM. In outline:
as §2

A further experiment concerns Pkd1-AS2. Put plainly: Pkd1-AS2 inhibition in cells. The format is cell-based.
The target in the next experiment is Kif5b-Ret-AS2 (Homo sapiens, UniProt P07949+P33176, V804A). Put plainly: Ret auto-phosphorylation at Y905 in 3T3 mouse cells. The format is cell-based. An outline of the steps:
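Mouse 3T3 cells expressing Kif5b-Ret-AS2 or Kif5b-Ret-WT were exposed to test compound at 10µM, 3.3µM and 1.1µM. Read-out was Ret auto-phosphorylation at Y905.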

[5] abbreviates: N12-butylamine derivative of the C7-iso-butyl staralog.

The values that follow come from publication PMC3938282 (Journal of the American Chemical Society, 2013).

Where only a bound is given, the exact number is not on record here.

T1 sequence (Q15139 whole entry): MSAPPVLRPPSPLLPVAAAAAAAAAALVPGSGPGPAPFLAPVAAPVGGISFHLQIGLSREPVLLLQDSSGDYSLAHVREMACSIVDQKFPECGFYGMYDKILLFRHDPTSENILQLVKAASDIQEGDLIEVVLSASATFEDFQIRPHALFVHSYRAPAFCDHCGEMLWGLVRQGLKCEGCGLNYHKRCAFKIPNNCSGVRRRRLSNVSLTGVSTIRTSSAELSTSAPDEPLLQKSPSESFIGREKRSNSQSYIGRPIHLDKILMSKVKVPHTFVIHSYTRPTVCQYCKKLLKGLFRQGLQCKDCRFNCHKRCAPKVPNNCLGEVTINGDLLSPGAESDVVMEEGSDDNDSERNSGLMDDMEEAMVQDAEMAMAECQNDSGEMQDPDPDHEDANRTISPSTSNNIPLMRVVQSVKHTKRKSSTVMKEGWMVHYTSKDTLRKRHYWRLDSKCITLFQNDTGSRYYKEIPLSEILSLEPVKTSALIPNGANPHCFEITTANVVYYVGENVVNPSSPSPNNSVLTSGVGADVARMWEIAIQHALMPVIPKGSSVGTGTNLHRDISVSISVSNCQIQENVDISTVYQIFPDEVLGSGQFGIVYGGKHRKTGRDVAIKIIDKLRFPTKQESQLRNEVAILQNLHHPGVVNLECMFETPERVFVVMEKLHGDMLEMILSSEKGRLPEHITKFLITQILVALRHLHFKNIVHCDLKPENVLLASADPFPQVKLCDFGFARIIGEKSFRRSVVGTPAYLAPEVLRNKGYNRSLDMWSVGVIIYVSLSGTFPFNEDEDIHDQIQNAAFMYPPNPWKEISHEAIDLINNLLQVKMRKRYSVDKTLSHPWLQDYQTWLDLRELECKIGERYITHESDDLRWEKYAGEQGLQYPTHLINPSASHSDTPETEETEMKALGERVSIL
Ack, sequence (Q07912 whole entry): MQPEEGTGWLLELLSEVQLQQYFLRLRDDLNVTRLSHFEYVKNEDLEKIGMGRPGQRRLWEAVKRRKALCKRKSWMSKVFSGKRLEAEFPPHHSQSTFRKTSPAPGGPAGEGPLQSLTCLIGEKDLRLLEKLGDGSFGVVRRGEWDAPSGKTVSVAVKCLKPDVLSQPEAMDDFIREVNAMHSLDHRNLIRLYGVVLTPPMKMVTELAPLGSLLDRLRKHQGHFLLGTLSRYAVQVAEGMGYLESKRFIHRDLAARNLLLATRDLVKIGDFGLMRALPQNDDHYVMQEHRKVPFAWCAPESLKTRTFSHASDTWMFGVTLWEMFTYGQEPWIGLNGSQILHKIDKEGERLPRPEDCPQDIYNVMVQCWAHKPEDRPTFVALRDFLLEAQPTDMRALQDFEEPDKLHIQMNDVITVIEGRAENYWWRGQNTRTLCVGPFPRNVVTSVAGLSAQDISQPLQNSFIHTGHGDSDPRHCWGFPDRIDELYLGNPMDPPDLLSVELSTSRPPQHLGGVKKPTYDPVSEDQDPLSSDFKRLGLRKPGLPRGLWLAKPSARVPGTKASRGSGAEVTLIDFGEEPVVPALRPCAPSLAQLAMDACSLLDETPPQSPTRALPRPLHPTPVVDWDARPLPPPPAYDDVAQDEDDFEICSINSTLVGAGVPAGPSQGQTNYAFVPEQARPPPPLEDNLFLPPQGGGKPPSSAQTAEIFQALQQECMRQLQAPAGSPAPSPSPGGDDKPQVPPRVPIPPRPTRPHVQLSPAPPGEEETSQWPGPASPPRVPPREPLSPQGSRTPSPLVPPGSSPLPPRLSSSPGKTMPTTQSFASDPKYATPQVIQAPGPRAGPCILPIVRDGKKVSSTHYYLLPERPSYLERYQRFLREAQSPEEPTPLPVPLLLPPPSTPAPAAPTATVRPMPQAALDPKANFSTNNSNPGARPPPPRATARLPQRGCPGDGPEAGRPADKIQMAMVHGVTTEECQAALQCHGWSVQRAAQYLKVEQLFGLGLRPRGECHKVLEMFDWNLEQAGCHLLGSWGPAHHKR
EphA4-WT, sequence (P54764 20-986): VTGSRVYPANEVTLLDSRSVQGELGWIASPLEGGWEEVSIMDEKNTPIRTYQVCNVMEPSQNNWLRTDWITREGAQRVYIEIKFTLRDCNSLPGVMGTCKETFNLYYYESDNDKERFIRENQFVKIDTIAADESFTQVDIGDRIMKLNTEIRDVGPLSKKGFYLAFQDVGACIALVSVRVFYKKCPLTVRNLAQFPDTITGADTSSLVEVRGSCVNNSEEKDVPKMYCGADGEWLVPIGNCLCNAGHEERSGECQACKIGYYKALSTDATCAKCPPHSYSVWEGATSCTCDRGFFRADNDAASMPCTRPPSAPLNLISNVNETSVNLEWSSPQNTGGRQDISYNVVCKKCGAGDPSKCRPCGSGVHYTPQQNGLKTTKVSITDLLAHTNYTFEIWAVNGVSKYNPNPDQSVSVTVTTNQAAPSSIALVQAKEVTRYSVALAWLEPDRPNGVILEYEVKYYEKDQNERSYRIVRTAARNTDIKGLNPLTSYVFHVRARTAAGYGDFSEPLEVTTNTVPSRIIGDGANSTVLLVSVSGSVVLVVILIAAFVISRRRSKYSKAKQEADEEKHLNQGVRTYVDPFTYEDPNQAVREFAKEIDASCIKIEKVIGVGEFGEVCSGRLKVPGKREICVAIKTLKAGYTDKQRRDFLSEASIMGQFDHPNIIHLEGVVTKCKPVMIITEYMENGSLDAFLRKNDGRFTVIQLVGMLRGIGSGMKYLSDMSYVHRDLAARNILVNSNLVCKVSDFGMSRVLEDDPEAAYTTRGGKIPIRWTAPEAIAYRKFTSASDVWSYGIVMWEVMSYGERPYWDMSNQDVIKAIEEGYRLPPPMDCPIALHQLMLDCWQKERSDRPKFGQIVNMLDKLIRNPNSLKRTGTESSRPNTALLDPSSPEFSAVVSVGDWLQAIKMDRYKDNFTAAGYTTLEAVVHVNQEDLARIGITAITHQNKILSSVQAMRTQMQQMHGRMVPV
CK1ε, sequence (P49674 whole entry): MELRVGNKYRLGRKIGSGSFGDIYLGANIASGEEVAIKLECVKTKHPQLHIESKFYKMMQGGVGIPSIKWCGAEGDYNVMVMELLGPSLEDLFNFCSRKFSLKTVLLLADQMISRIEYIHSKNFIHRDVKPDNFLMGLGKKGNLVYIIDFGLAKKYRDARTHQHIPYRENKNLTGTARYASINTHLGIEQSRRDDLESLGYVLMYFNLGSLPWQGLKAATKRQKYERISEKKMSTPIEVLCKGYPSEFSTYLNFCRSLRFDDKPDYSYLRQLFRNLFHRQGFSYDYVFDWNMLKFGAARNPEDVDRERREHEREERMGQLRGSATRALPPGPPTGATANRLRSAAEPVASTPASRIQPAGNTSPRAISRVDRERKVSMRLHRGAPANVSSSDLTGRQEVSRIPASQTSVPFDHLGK
Kif5b-Ret-WT, sequence (P07949 713-1063 limits assumed, one chain of several): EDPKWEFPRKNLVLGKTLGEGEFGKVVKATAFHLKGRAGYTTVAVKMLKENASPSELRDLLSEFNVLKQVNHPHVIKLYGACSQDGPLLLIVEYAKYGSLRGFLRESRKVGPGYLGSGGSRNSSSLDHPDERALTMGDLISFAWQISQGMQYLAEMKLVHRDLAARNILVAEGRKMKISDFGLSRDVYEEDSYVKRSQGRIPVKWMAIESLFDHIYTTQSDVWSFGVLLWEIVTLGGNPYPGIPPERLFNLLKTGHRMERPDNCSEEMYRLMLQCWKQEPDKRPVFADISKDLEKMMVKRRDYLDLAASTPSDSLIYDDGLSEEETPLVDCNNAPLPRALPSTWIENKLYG
Pkd1, sequence (Q15139 whole entry): as the sequence (Q15139 whole entry) above
Kif5b-Ret-AS2, sequence (P07949 713-1063 V804A limits assumed, one chain of several): as the sequence (P07949 713-1063 limits assumed, one chain of several) above, with V92A counted along it
EphA1, sequence (P21709 26-976): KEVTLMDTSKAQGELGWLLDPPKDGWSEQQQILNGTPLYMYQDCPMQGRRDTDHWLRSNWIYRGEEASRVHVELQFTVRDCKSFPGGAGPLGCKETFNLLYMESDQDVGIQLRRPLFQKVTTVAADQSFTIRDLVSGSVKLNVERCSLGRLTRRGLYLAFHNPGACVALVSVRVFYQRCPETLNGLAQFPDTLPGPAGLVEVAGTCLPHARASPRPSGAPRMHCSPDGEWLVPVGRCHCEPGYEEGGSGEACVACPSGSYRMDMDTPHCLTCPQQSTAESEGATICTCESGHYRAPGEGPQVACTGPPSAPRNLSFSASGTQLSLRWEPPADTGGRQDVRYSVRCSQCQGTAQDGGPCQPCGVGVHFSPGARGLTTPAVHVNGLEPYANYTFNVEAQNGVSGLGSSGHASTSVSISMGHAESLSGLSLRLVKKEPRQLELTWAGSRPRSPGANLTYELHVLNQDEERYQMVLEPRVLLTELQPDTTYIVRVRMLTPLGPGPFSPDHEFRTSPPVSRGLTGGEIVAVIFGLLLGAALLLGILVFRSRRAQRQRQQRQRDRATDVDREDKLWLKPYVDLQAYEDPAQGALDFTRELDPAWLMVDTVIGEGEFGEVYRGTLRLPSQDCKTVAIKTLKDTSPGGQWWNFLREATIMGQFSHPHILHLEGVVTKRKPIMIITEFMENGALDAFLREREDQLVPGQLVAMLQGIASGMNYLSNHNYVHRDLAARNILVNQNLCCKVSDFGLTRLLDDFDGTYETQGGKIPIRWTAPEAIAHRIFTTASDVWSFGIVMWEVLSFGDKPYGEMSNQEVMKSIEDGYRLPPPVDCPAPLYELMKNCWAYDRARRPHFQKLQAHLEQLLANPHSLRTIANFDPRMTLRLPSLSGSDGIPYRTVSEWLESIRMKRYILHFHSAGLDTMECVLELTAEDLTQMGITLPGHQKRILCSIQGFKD

Take `CN[C@@H]1C[C@H]2O[C@@](C)([C@@H]1OC)n1c3ccccc3c3c4c(c5c6ccccc6n2c5c31)C(=O)NC4` [staurosporine]: in the experiment on 308 human kinases [1], the “share of all protein kinases targeted (same metric, more than 80% inhibition)” value is recorded as 72% and the “share of protein kinases potently targeted” value was ~ 80%.
As to `CC(C)C[C@@H]1NC(=O)c2c1c1c3ccccc3[nH]c1c1[nH]c3ccccc3c21` [Star 1], the “activity/potency towards Src-AS1 (in words)” value on Src-AS1 (Gly gatekeeper) was “most potent”. In addition, in the experiment on v-Src-AS1, the “concentration giving robust inhibition of v-Src-AS1 mediated phosphorylation” value is reported as “below 1 µM” and the “relative potency against v-Src-AS1 in cells (in words)” value is recorded as “weakest”.
For `CC(C)(C)n1nc(-c2cccc3ccccc23)c2c(N)ncnc21` [Star 1NA-PP1, 1NA-PP1], the “inhibition of EphA4-AS1 allele” value with EphA4-AS1 (at ≥2.5µM) is reported as “greater than 90%”. Also, the “concentrations at which EphA4-WT activity is inhibited” value at EphA4-WT is recorded as ≥ 2.5 µM. For the same compound, in the experiment with 308 human kinases [1], the “share of kinases inhibited by more than 80%” value is reported as 4.5%. Besides, the “inhibition of Pkd1 WT kinase (in words)” value on Pkd1-WT [2] is “weakly inhibited at higher drug concentrations”. On Kif5b-Ret-WT, the “inhibition of Ret WT kinase (in words)” value is on record as “weakly inhibited at higher drug concentrations”.
Consider `O=C1NCc2c1c1c3ccccc3[nH]c1c1[nH]c3ccccc3c21` [Star K252c, K252c, reference compound], for which the “activity towards Src-WT (in words)” value at Src-WT is “complete loss of activity”. In addition, on Src-AS1 (Gly gatekeeper), the “activity/potency towards Src-AS1 (in words)” value is reported as “complete loss of activity”. Also, the “activity towards Src-AS2 (in words)” value at Src-AS2 (Ala gatekeeper) is “complete loss of activity”.
For the compound `COC(=O)[C@@]1(O)C[C@H]2O[C@]1(C)n1c3ccccc3c3c4c(c5c6ccccc6n2c5c31)C(=O)NC4` [Star K252a, K252a], the “share of all protein kinases targeted (same metric, more than 80% inhibition)” value with 308 human kinases [1] was 49%.
As to `Cc1cccc(Cc2nn(C(C)(C)C)c3ncnc(N)c23)c1` [Star 3MB-PP1, 3MB-PP1], the “share of kinases inhibited by more than 80%” value in the experiment on 308 human kinases [1] was 1.2%.
Turning to `CC(C)C[C@@H]1NC(=O)c2c1c1c3ccccc3n(CCCCN)c1c1[nH]c3ccccc3c21` [Star 12], the IC50 on Src-WT (read-out: IC50 toward Src-WT) is > 5 µM; at CK1ε, > 5 µM; on CKδ it was > 5 µM; at Pkd1 it was 3.3 µM; at Pkd2, > 5 µM; at Ack, 1300 nM. Moreover, the IC50 at EphA1, at Ptk6 and at Ret was > 5 µM throughout. The “improvement in potency toward Src-AS1” value at Src-AS1 (Gly gatekeeper) (setting [5]) is given as “~ ten-fold”. On Src-AS2 (Ala gatekeeper) (setting [5]), the “improvement in potency toward Src-AS2” value is “~ ten-fold”. Also, the “highest inhibition of any single kinase in the panel” value with 308 human kinases [3] is ≤ 80%. The “concentration giving robust inhibition of v-Src-AS1 mediated phosphorylation” value with v-Src-AS1 is “below 1 µM”. The “relative potency against v-Src-AS1 in cells (in words)” value in the experiment on v-Src-AS1 is reported as “most potent inhibitor”. The “effect on v-Src-WT-mediated phosphorylation (in words)” value in the experiment on v-Src-WT is “little effect”. Further, the “activity towards EphA4-AS1 (in words)” value with EphA4-AS1 is on record as “exhibited activity”. Also, the “activity towards Pkd1-AS1 (in words)” value in the experiment on Pkd1-AS1 is given as “potent Pkd-AS1 inhibitors”. Also, at Pkd1-WT [4], the “effect on Pkd1-WT activity (in words)” value was “do not affect Pkd1-WT activity”. For the same compound, the “activity towards Pkd1-AS2 (in words)” value in the experiment with Pkd1-AS2 is reported as “did not show activity”. Besides, the “inhibition of Ret-AS2 autophosphorylation (in words)” value against Kif5b-Ret-AS2 is on record as “capable of inhibiting”.
As to `CC(C)(C)n1nc(Cc2cccc3ccccc23)c2c(N)ncnc21` [Star 1NM-PP1, 1NM-PP1], in the experiment with 308 human kinases [1], the “share of kinases inhibited by more than 80%” value is listed as 1.2%.

As a reminder, the IC50 is the concentration needed to halve the response being measured.
